From ChEMBL document CHEMBL1137547, “Synthesis and antifungal activities of novel 2-aminotetralin derivatives” (2007)
In brackets after ≈: the same amount, converted by molar mass.

What was measured:
Format in all cases: functional
Candida albicans = assay: Antifungal activity against Candida albicans after 24 hrs
In short: (§1)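 Candida yeasts were tested by NCCLS microdilution in RPMI 1640 buffered with 0.165 M MOPS and incubated at 35 °C. Compounds were dissolved in DMSO and serially diluted in medium. Isolates came from ATCC or the clinic. The MIC was read at 24 h as the lowest concentration achieving ≥80% growth inhibition versus the control.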

Trichophyton rubrum = assay: Antifungal activity against Trichophyton rubrum
In short: (§2)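 Dermatophytes were tested by NCCLS serial dilution in RPMI 1640 with 0.165 M MOPS and incubated at 28 °C. Compounds were dissolved in DMSO and diluted in medium. Strains came from ATCC or clinical isolates. The MIC was read at 7 d as the lowest concentration reducing turbidity by ≥80% relative to the drug-free control.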

Candida parapsilosis = assay: Antifungal activity against Candida parapsilosis after 24 hrs; settings: Lodderomyces parapsilosis; in short: as §1
Cryptococcus neoformans = assay: Antifungal activity against Cryptococcus neoformans after 72 hrs
In short: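 Cryptococcus neoformans was tested by NCCLS serial dilution in MOPS-buffered (0.165 M) RPMI 1640 at 35 °C. Compounds were dissolved in DMSO and diluted in medium. The MIC was read at 72 h as the lowest concentration giving turbidity inhibition of ≥80% relative to the growth control.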

Fonsecaea compacta = assay: Antifungal activity against Fonsecaea compacta
In short: (§3)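 NCCLS broth serial dilution in RPMI 1640 buffered with 0.165 M MOPS. Compounds were dissolved in DMSO and serially diluted in medium. Strains came from ATCC or clinical isolates. The growth MIC for filamentous fungi was read at 7 d, taken as the lowest concentration giving ≥80% turbidity inhibition versus the growth control.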

Microsporum = assay: Antifungal activity against Microsporum gypseum; in short: as §2
Aspergillus fumigatus = assay: Antifungal activity against Aspergillus fumigatus; in short: as §3

SMILES | MIC (Candida albicans) [µM] | MIC (Trichophyton rubrum) [µM] | MIC (Candida parapsilosis) [µM] | MIC (Cryptococcus neoformans) [µM] | MIC (Fonsecaea compacta) [µM] | MIC (Microsporum) [µM] | MIC (Aspergillus fumigatus) [µM]
COc1ccc(NC2CCc3cc(OC)ccc3C2)cc1 (configuration not stated) | > 64 | 8 (≈ 2.27 µg/mL) | > 64 | > 64 | > 64 | 8 (≈ 2.27 µg/mL) | > 64
COc1ccc2c(c1)CCC(Nc1ccccc1)C2 (configuration not stated) | > 64 | 0.5 (≈ 0.127 µg/mL) | > 64 | > 64 | > 64 | 32 (≈ 8.11 µg/mL) | > 64
COc1cccc2c1CC(NCc1ccccc1)CC2 (configuration not stated) | > 64 | 32 (≈ 8.56 µg/mL) | > 64 | > 64 | > 64 | 4 (≈ 1.07 µg/mL) | > 64
CCCCCCCCCCNC1CCc2ccc(O)cc2C1 (configuration not stated) | 1 (≈ 0.303 µg/mL) | 0.25 (≈ 0.0759 µg/mL) | 4 (≈ 1.21 µg/mL) | 1 (≈ 0.303 µg/mL) | 2 (≈ 0.607 µg/mL) | 4 (≈ 1.21 µg/mL) | 32 (≈ 9.71 µg/mL)
COc1cccc2c1CCC(Nc1ccccc1)C2 (configuration not stated) | > 64 | 2 (≈ 0.507 µg/mL) | > 64 | > 64 | > 64 | 32 (≈ 8.11 µg/mL) | > 64
CCCCCCCCCCCCCCNC1CCc2cc(OC)ccc2C1 (configuration not stated) | 32 (≈ 12 µg/mL) | 16 (≈ 5.98 µg/mL) | > 64 | 64 (≈ 23.9 µg/mL) | > 64 | > 64 | > 64
COc1ccc2c(c1)CCC(NCc1ccccc1)C2 (configuration not stated) | 30 (≈ 8.02 µg/mL) | 16 (≈ 4.28 µg/mL) | > 64 | > 64 | > 64 | > 64 | > 64
NC1CCc2cccc(O)c2C1 (configuration not stated) | > 64 | > 64 | > 64 | > 64 | 32 (≈ 5.22 µg/mL) | > 64 | > 64
COc1ccc2c(c1)CC(N)CC2 (configuration not stated) | > 64 | 64 (≈ 11.3 µg/mL) | > 64 | > 64 | > 64 | > 64 | > 64
CCCCCCCCCCCCNC1CCc2cccc(O)c2C1 (configuration not stated) | 16 (≈ 5.3 µg/mL) | 4 (≈ 1.33 µg/mL) | 32 (≈ 10.6 µg/mL) | 32 (≈ 10.6 µg/mL) | 8 (≈ 2.65 µg/mL) | > 64 | 32 (≈ 10.6 µg/mL)
Oc1cccc2c1CC(NCc1ccccc1)CC2 (configuration not stated) | 64 (≈ 16.2 µg/mL) | 0.5 (≈ 0.127 µg/mL) | > 64 | > 64 | 32 (≈ 8.11 µg/mL) | 32 (≈ 8.11 µg/mL) | > 64
CCCCCCCCCCCCNC1CCc2ccc(OC)cc2C1 (configuration not stated) | 2 (≈ 0.691 µg/mL) | 2 (≈ 0.691 µg/mL) | 1 (≈ 0.346 µg/mL) | 1 (≈ 0.346 µg/mL) | 8 (≈ 2.76 µg/mL) | 2 (≈ 0.691 µg/mL) | 16 (≈ 5.53 µg/mL)
CCCCCCCCCCCCCCCCCCNC1CCc2cccc(O)c2C1 (configuration not stated) | > 64 | 2 (≈ 0.831 µg/mL) | > 64 | > 64 | 64 (≈ 26.6 µg/mL) | > 64 | > 64
CCCCCCCCCCCCNC1CCc2ccc(O)cc2C1 (configuration not stated) | 16 (≈ 5.3 µg/mL) | 1 (≈ 0.332 µg/mL) | > 64 | 32 (≈ 10.6 µg/mL) | 32 (≈ 10.6 µg/mL) | 4 (≈ 1.33 µg/mL) | > 64
CCCCCCCCCNC1CCc2ccc(O)cc2C1 (configuration not stated) | 1 (≈ 0.289 µg/mL) | 4 (≈ 1.16 µg/mL) | 16 (≈ 4.63 µg/mL) | 8 (≈ 2.32 µg/mL) | 8 (≈ 2.32 µg/mL) | 8 (≈ 2.32 µg/mL) | 64 (≈ 18.5 µg/mL)
COc1ccc(NC2CCc3cccc(OC)c3C2)cc1 (configuration not stated) | > 64 | 32 (≈ 9.07 µg/mL) | > 64 | > 64 | > 64 | 16 (≈ 4.53 µg/mL) | > 64
CCCCCCCCCNC1CCc2ccc(OC)cc2C1 (configuration not stated) | 0.25 (≈ 0.0759 µg/mL) | 0.0625 (≈ 0.019 µg/mL) | 4 (≈ 1.21 µg/mL) | 4 (≈ 1.21 µg/mL) | 2 (≈ 0.607 µg/mL) | 4 (≈ 1.21 µg/mL) | 16 (≈ 4.86 µg/mL)
CCCCCCCCCCCCNC1CCc2c(cccc2OC)C1 (configuration not stated) | 8 (≈ 2.76 µg/mL) | 0.5 (≈ 0.173 µg/mL) | 16 (≈ 5.53 µg/mL) | 8 (≈ 2.76 µg/mL) | 8 (≈ 2.76 µg/mL) | 16 (≈ 5.53 µg/mL) | > 64
Oc1cccc2c1CCC(Nc1ccc(Cl)cc1)C2 (configuration not stated) | 2 (≈ 0.548 µg/mL) | 2 (≈ 0.548 µg/mL) | 8 (≈ 2.19 µg/mL) | 8 (≈ 2.19 µg/mL) | 16 (≈ 4.38 µg/mL) | 0.5 (≈ 0.137 µg/mL) | 64 (≈ 17.5 µg/mL)
CCCCNC1CCc2cc(OC)ccc2C1 (configuration not stated) | 64 (≈ 14.9 µg/mL) | 64 (≈ 14.9 µg/mL) | > 64 | 64 (≈ 14.9 µg/mL) | > 64 | > 64 | > 64
CCCCCCCCCNC1CCc2c(O)cccc2C1 (configuration not stated) | 1 (≈ 0.289 µg/mL) | 4 (≈ 1.16 µg/mL) | 32 (≈ 9.26 µg/mL) | 8 (≈ 2.32 µg/mL) | 4 (≈ 1.16 µg/mL) | 8 (≈ 2.32 µg/mL) | 64 (≈ 18.5 µg/mL)
